From ChEMBL document CHEMBL1137338, “Effects of substitution on 9-(3-bromo-4-fluorophenyl)-5,9-dihydro-3H,4H-2,6-dioxa-4- azacyclopenta[b]naphthalene-1,8-dione, a dihydropyridine ATP-sensitive potassium channel opener” (J Med Chem, 2006) come the findings set out here.

For test [1], the system named is Rattus norvegicus. Kind of test: Activity against volume-induced reflex neurogenic bladder contraction in urethral ligated rat measured as reduction in AUC at 0.3 umol/kg, iv. Also on record: scale not given: the % may be the effect or the level left. Type of test: functional, Urinary bladder.
Test [2] relates to Rattus norvegicus. Kind of test: Activity against volume-induced reflex neurogenic bladder contraction in urethral ligated rat measured as reduction in AUC at 1 umol/kg, iv. Type of test: functional, Urinary bladder. Also on record: scale not given: the % may be the effect or the level left.
Test [3] concerns Rattus norvegicus. As to the kind of experiment: Activity against volume-induced reflex neurogenic bladder contraction in urethral ligated rat measured as reduction in AUC at 3 umol/kg, iv. Also on record: scale not given: the % may be the effect or the level left. It is filed as functional, Urinary bladder.
The subject of test [4] is Rattus norvegicus. Kind of test: Activity against spontaneous myogenic bladder contraction in partial outlet obstructed rat measured as reduction in AUC at 0.1 umol/kg, iv. It is filed as functional. Also noted: scale not given: the % may be the effect or the level left.
The subject of test [5] is Rattus norvegicus. Kind of test: Activity against spontaneous myogenic bladder contraction in partial outlet obstructed rat measured as reduction in AUC at 0.03 umol/kg, iv. Type of test: functional. Also on record: scale not given: the % may be the effect or the level left.
Test [6] concerns Rattus norvegicus. As to the kind of experiment: Activity against spontaneous myogenic bladder contraction in partial outlet obstructed rat measured as reduction in AUC at 0.3 umol/kg, iv. It is filed as functional. Also noted: scale not given: the % may be the effect or the level left.
For test [7], the system named is Rattus norvegicus. Kind of test: Activity against spontaneous myogenic bladder contraction in partial outlet obstructed rat measured as reduction in AUC at 1 umol/kg, iv. Type of test: functional. Also on record: scale not given: the % may be the effect or the level left.
For test [8], the system named is Rattus norvegicus. As to the kind of experiment: Activity against volume-induced reflex neurogenic bladder contraction in urethral ligated rat measured as reduction in MAP at 0.3 umol/kg, iv. Type of test: functional, Urinary bladder. Also noted: scale not given: the % may be the effect or the level left.
Test [9] concerns Rattus norvegicus. As to the kind of experiment: Activity against volume-induced reflex neurogenic bladder contraction in urethral ligated rat measured as reduction in MAP at 1 umol/kg, iv. Type of test: functional, Urinary bladder. Also noted: scale not given: the % may be the effect or the level left.
The subject of test [10] is Rattus norvegicus. Kind of test: Activity against volume-induced reflex neurogenic bladder contraction in urethral ligated rat measured as reduction in MAP at 3 umol/kg, iv. Type of test: functional, Urinary bladder. Also noted: scale not given: the % may be the effect or the level left.
For test [11], the system named is Rattus norvegicus. As to the kind of experiment: Activity against spontaneous myogenic bladder contraction in partial outlet obstructed rat measured as reduction in MAP at 0.1 umol/kg, iv. It is filed as functional. Also noted: scale not given: the % may be the effect or the level left.
The subject of test [12] is Rattus norvegicus. As to the kind of experiment: Activity against spontaneous myogenic bladder contraction in partial outlet obstructed rat measured as reduction in MAP at 0.03 umol/kg, iv. It is filed as functional. Also on record: scale not given: the % may be the effect or the level left.
Test [13] relates to Rattus norvegicus. As to the kind of experiment: Activity against spontaneous myogenic bladder contraction in partial outlet obstructed rat measured as reduction in MAP at 0.3 umol/kg, iv. Type of test: functional. Also on record: scale not given: the % may be the effect or the level left.
The subject of test [14] is Rattus norvegicus. As to the kind of experiment: Activity against spontaneous myogenic bladder contraction in partial outlet obstructed rat measured as reduction in MAP at 1 umol/kg, iv. It is filed as functional. Also on record: scale not given: the % may be the effect or the level left.
The target in test [15] is T1, Sulfonylurea receptor 2, Kir6.2 (Homo sapiens, UniProt O60706+Q14654). Kind of test: Activity against pig bladder KATP channel opening assessed as ability to relax spontaneous bladder contraction. It is filed as functional, Sus scrofa. Conditions: target entry is the homologue from another species. Put shortly: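 Spontaneously contracting detrusor strips were taken from near the trigonal region of Landrace pig bladder. Increasing concentrations of test agent were applied, and the reduction in area under the curve (AUC) of the spontaneous contractions was measured.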
T1 sequence (Q14654 whole entry): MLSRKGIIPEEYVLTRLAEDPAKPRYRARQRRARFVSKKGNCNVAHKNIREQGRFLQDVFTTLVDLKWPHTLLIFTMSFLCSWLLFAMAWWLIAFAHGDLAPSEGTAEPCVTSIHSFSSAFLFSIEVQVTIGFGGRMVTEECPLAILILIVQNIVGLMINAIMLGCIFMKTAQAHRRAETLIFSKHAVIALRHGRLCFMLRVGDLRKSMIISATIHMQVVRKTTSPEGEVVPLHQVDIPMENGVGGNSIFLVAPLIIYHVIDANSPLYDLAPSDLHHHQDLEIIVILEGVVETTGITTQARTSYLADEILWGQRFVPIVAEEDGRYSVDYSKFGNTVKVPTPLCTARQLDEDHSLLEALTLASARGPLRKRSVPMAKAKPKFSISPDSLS
T1 sequence (O60706 whole entry): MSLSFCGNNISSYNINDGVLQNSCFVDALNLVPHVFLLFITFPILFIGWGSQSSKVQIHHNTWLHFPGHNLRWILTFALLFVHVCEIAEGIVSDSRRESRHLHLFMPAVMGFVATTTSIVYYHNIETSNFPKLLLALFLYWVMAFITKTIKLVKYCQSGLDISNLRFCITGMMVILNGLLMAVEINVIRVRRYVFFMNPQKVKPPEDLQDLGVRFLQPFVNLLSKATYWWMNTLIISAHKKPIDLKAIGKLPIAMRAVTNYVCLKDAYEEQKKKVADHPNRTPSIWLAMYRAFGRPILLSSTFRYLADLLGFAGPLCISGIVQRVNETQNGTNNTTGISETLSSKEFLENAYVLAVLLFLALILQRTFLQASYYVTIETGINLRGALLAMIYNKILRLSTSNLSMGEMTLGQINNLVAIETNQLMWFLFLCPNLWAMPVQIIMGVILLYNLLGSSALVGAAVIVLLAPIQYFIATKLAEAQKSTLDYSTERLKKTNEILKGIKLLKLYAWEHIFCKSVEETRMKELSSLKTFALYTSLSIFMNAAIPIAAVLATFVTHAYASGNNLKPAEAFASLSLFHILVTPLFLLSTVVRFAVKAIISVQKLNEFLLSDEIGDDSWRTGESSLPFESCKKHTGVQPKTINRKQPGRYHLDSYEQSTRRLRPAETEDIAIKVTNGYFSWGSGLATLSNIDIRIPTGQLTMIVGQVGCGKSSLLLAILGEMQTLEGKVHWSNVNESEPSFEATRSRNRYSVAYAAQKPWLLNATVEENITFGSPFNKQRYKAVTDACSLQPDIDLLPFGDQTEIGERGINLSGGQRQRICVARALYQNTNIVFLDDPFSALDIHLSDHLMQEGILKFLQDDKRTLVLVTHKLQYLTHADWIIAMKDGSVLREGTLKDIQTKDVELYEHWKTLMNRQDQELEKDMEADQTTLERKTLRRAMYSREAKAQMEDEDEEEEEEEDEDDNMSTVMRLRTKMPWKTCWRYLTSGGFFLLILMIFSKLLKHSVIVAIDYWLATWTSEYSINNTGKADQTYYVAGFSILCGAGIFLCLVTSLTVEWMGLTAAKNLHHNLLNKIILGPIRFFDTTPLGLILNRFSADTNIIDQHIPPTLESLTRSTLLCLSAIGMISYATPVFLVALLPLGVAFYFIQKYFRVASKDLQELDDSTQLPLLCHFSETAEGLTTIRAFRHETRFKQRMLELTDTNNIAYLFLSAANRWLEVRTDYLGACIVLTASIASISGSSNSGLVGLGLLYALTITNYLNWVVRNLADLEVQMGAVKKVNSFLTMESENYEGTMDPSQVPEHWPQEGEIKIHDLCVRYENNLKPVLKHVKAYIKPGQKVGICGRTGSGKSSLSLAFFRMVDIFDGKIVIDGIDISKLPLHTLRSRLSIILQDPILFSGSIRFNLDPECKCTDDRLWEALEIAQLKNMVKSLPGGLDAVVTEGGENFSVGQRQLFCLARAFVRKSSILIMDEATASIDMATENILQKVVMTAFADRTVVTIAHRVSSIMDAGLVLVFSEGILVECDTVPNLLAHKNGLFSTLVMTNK

Test [16] has as its target T1, Sulfonylurea receptor 2, Kir6.2. As to the kind of experiment: Activity against pig bladder KATP channel opening assessed as ability to relax field-stimulated pig detrusor. Type of test: functional, Sus scrofa. Conditions: target entry is the homologue from another species.
The target is the same in test [17]. As to the kind of experiment: Ability to open human urinary bladder Kir6.2 channel containing SUR2B in Ltk cells by FLIPR assay. It is filed as functional, cell-based. Summed up: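 Ltk- cells stably transfected with the Kir6.2/SUR2B exon 17- splice variant. Membrane potential was followed with DiBAC dye in a 96-well cell-based kinetic fluorescence (FLIPR) assay. The highest concentration tested was 10 µM. Each compound's maximal fluorescence response was expressed as % of the response to the reference opener.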

Turning to `CCC[C@H]1OC(O)=C2C1=NC1=C(C(=O)COC1)[C@H]2c1ccc(F)c(Br)c1` (stereo in doubt; 23b), the Activity was 16% in the test on Rattus norvegicus [1]; 31.9% in the test with Rattus norvegicus [2]; 37.4% in the test with Rattus norvegicus [3]; 19.1% with Rattus norvegicus [4]; 4.2% in the test on Rattus norvegicus [5]; 46.7% in the test with Rattus norvegicus [6]. Further, the Activity with Rattus norvegicus [7] came out at 93.1%; with Rattus norvegicus [8], 22.6%; with Rattus norvegicus [9] it was 43.8%; in the test on Rattus norvegicus [10] it was 49.7%; in the test on Rattus norvegicus [11], 9.6%; in the test on Rattus norvegicus [12], 5.1%. For the same molecule, the Activity was found to be 23.6% in the test on Rattus norvegicus [13] and 40.7% in the test with Rattus norvegicus [14]. The EC50 (in general, the concentration that produces a half-maximal response) was 28.8 nM in [15], 513 nM in test [16] and 27.5 nM in test [17].
